Consider seven molecules from ChEMBL document CHEMBL1153118, “Antimalarial activity of azadipeptide nitriles” (Bioorg Med Chem Lett, 2010).

The test system of assay [1] is Plasmodium falciparum. Put plainly: Antimalarial activity against Plasmodium falciparum 3D7 infected in erythrocytes assessed as inhibition of [3H]hypoxanthine incorporation by microbeta liquid scintillation counter. It counts as functional, organism-based. The gist of the method:
(§1)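 Growth inhibition was measured by a standard isotopic assay on cultured P. falciparum-infected erythrocytes, with results reported as IC50 values.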

The nature of assay [2]: Inhibition of Plasmodium falciparum recombinant falcipain-2 by microtiter plate spectrofluorimetry.
The next assay has as its target T1, Papain (Carica papaya, UniProt P00784).
T1 sequence (P00784 whole entry): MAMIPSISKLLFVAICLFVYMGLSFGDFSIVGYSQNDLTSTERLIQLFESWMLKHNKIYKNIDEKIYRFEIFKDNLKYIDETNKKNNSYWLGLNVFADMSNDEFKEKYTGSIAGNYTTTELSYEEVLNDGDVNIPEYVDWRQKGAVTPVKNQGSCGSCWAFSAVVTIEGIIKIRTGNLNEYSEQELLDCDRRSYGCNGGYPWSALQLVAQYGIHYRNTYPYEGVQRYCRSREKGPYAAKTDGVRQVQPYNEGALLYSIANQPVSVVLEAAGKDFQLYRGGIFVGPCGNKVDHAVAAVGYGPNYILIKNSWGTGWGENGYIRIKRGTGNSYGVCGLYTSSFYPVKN
The assay is described as follows: Inhibition of Carica papaya papain by microtiter plate spectrofluorimetry.

The nature of assay [3]: Inhibition of Plasmodium falciparum recombinant falcipain-3 by microtiter plate spectrofluorimetry.
Assay [4] concerns Plasmodium falciparum. Put plainly: Antimalarial activity against Plasmodium falciparum Dd2 infected in erythrocytes assessed as inhibition of [3H]hypoxanthine incorporation by microbeta liquid scintillation counter. It counts as functional, organism-based. Put shortly: as §1

With `CN(C(=O)[C@H](Cc1ccccc1)NC(=O)OCc1ccccc1)N(C#N)Cc1ccccc1`, the IC50 with Plasmodium falciparum [1] amounted to 7100 nM; in assay [2] it was 1000 nM; in assay [3], 1600 nM; in the assay on Plasmodium falciparum [4] it was 7500 nM. This molecule also had a Ki at Papain of 42 nM.
The matching figures for `CCCCCN(C#N)N(C)C(=O)[C@H](Cc1ccccc1)NC(=O)OCc1ccccc1`: 2900 nM, 310 nM, 110 nM, 2100 nM and 10 nM.
`C[C@@H](C#N)NC(=O)[C@H](Cc1ccccc1)NC(=O)OCc1ccccc1`: the IC50 in the assay with Plasmodium falciparum [1] was more than 25000 nM; in assay [2] it was 28000 nM; in assay [3] it was 16000 nM; in the assay on Plasmodium falciparum [4], more than 25000 nM. The molecule also came in with a Ki at Papain of 2200 nM.
On to `C[C@@H](C#N)N(C)C(=O)[C@H](Cc1ccccc1)NC(=O)OCc1ccccc1`, for which the IC50 was more than 25000 nM with Plasmodium falciparum [1], more than 50000 nM in assay [2], more than 50000 nM in assay [3] and more than 25000 nM with Plasmodium falciparum [4]. At Papain, this molecule gave a Ki of 750000 nM.
Turning to `CN(C(=O)[C@H](Cc1ccccc1)NC(=O)OCc1ccccc1)N(C#N)CCc1ccccc1`, the IC50 with Plasmodium falciparum [1] amounted to 5300 nM; in assay [2], 430 nM; in assay [3], 300 nM; in the assay on Plasmodium falciparum [4] it was 3600 nM. For the same molecule, the affinity on Papain, expressed as Ki, was 6.3 nM.
On the same counts, the results for `CN(C#N)N(C)C(=O)[C@H](Cc1ccccc1)NC(=O)OCc1ccccc1` are 9800 nM, 570 nM, 18000 nM, 15000 nM and 3.9 nM.
Turning to `CC(C)C[C@H](NC(=O)OCc1ccccc1)C(=O)N(C)N(C)C#N`, the IC50 in the assay on Plasmodium falciparum [1] came to 16000 nM; in assay [2] it was 59 nM; in assay [3], 1900 nM; in the assay on Plasmodium falciparum [4], 18000 nM. Besides, at Papain, the affinity, expressed as Ki, was 8.2 nM.

What is called IC50 is the concentration at which inhibition is half-maximal. A word on the Ki: it is a dissociation constant, usually derived from enzyme kinetics or from competition with a known ligand. Read a low Ki as a stronger hold on the target.
